# The source made the active and inactive calls.
# What was measured:
# Mus musculus [1] = test: Inhibition of urate-induced neutrophil recruitment into peritoneal cavity in mouse at 25 umol/kg; assay type: functional
# How it was run: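 In the ip MSU (3 mg) mouse model with oral gavage dosing, peritoneal lavage was taken at 4 h. Total cells were counted. A cytocentrifuged aliquot was stained with Diff-Quick, and the neutrophil percentage was scored microscopically by standard histological criteria.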
# [2] = Inhibition of superoxide production by xanthine/xanthine oxidase method; assay type: functional
# How it was run: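 Cell-free enzyme assay. Graded compound dilutions were prepared in 0.1 M Tris pH 7.4, 0.2 mM EDTA, 1% v/v DMSO. Final WST-1 0.35 mM, xanthine 2.38 mM and xanthine oxidase 15 mU/mL. Absorbance at 450 nm was read in real time for 20 min at 37 °C. The rate was compared with buffer controls, and the 50% inhibitory concentration was reported.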
# Mus musculus [3] = test: Inhibition of superoxide production in peritoneal neutrophils of C57BL/6 gouty mouse at 25.6 umol/kg, po after 4 hrs relative to monosodium urate; assay type: functional; details: C57BL/6, po
# How it was run: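 Male C57BL/6 mice, 8–12 weeks, received MSU crystals (3 mg in 500 µL PBS pH 7.4) ip, with oral gavage of compound (25.6 µmol/kg) at the same time. PBS-gavaged controls; colchicine given sc at 5 µmol/kg. After 4 h, peritoneal lavage with heparinized PBS. Cells adjusted to 1 × 10⁶ neutrophils/mL; PMA-triggered WST-1 reduction measured per million neutrophils, relative to MSU-only mice.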
# HL-60 = test: Antiproliferative activity against human HL60 cells after 48 hrs by MTT assay; details: HL-60, 48 h
# Neutrophil = test: Inhibition of PMA-stimulated superoxide production in human neutrophils; assay type: functional, cell-based
# How it was run: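 Neutrophils in HBSS, 1 × 10⁶ cells/well, preincubated 30 min with graded compound concentrations (HBSS, 1% v/v DMSO). WST-1 added (final 0.35 mM), then PMA (final 0.295 µM). Dye reduction read in real time at 450 nm for 20 min at 37 °C. Rate compared with buffer-treated cells; AI50 is the concentration giving 50% inhibition.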
Structure (SMILES),IC50 [2] [µM],IC50 (HL-60) [µM],IC50 (Neutrophil) [µM],inhibition in vivo at 25 µmol/kg (Mus musculus [1]) [%],inhibition in vivo at 25.6 µmol/kg (Mus musculus [3]) [%],Activity (Mus musculus [1])
COC(=O)c1ccc2c(n1)C(=O)C=CC2=O,–,4.11,1.75,–,–,–
Oc1ncnc2[nH]ncc12 [ALLOPURINOL],42.2,–,–,–,–,–
COC(=O)c1ccc2cccc(O)c2n1,–,96.9,277,–,–,–

# Further lines, with some results ahead:
IC50 [2] [µM],IC50 (HL-60) [µM],IC50 (Neutrophil) [µM],Structure (SMILES),inhibition in vivo at 25 µmol/kg (Mus musculus [1]) [%],inhibition in vivo at 25.6 µmol/kg (Mus musculus [3]) [%],Activity (Mus musculus [1])
18.2,–,–,COC(=O)c1ccc2c(n1)C(=O)C1=C(C2=O)S(=O)(=O)CCN1 [ASCIDIATHIAZONE A METHYL ESTER],60,84,–
17.9,16.7,0.44,O=C(O)c1ccc2c(n1)C(=O)C1=C(NC=CS1(=O)=O)C2=O [ASCIDIATHIAZONE B],–,59,inactive
55.9,–,–,O=C(O)c1ccc2c(n1)C(=O)C1=C(C2=O)S(=O)(=O)CCN1 [ACIDIATHIAZONE A],–,23,inactive
–,0.00692,–,CN(Cc1cnc2nc(N)nc(N)c2n1)c1ccc(C(=O)N[C@@H](CCC(=O)O)C(=O)O)cc1 [METHOTREXATE],–,–,–

# — ChEMBL document CHEMBL1143679, “Anti-inflammatory thiazine alkaloids isolated from the New Zealand ascidian Aplidium sp.: inhibitors of the neutrophil respiratory burst in a model of gouty arthritis” (J Nat Prod, 2007)
